Experimental data of several laboratories.
Target: Tyrosine-protein kinase Fyn (FYN, Homo sapiens, UniProt P06241)

| SMILES | read-out | technique | tested at | remaining binding |
| --- | --- | --- | --- | --- |
| C[C@@H](c1ccc(-n2cnc3c(N)ncnc32)cc1)N1CCc2nn(C)c(Cc3ccccc3)c2C1=O | binding | competition with immobilised ligand | 0.1 µM | 100% |
| C[C@@H]1CCN(c2nccc(-c3cnn4ncccc34)n2)C1 | binding |  | 1 µM | 88% |
| O=C(O)[C@@H]1[C@@H](Cn2nnc3ccccc3c2=O)CC[C@H]1C(=O)c1ccc(OCCC2CCOCC2)cc1 | cell-free assay | competition with immobilised ligand | 1 µM | 76% |
| CN(C)c1nccc(-c2cnc3ncccn23)n1 | binding |  | 1 µM | 99% |
| O=C(NCC1CCOCC1)c1n[nH]cc1NC(=O)c1c(F)cccc1F | binding | competition with immobilised ligand | 1 µM | 100% |
| Cc1cnc(Nc2ccc(C(=O)N3CCC(N4CCCC4)CC3)cc2)nc1-c1cc2ccccc2s1 | binding | competition with immobilised ligand | 1 µM | 78% |
| C[C@@H]1CN(c2cc(-c3n[nH]c4ccc(OC5(C)CC5)cc34)ncn2)C[C@H](C)O1 | cell-free assay | competition with immobilised ligand | 0.1 µM | 100% |
| CNC(=O)[C@@H]1CC[C@@H](n2c(-c3ccc4cnccc4c3)nc3ccc(C(=O)NCc4cccc(C(N)=O)c4)cc32)C1 | binding | competition with immobilised ligand | 1 µM | 100% |
| Nc1ncc2c(n1)-c1c([nH]c3ccc(C#CC4CC4)cc13)CCCC2 | binding | competition with immobilised ligand | 1 µM | 100% |
| CN(C)c1nccc(-c2cnn3ncccc23)n1 | binding |  | 1 µM | 100% |
| CN(C)CC#Cc1ccc(OCCCc2sc(N3CCc4cccc(C(=O)Nc5nc6ccccc6s5)c4C3)nc2C(=O)O)c(F)c1 | cell-free assay | competition with immobilised ligand | 1 µM | 96% |
| O=C(c1ccc(Nc2ncc(Cl)c(-c3ccc(Cl)s3)n2)cc1)N1CCC(N2CCCC2)CC1 | binding | competition with immobilised ligand | 1 µM | 100% |
| COc1ccc2c(c1)O[C@H](c1ccc(OC)c(OC)c1)C[C@@H]2NC(=O)C1(c2ccc3c(c2)OC(F)(F)O3)CC1 | cell-free assay | competition with immobilised ligand | 1 µM | 100% |
| COc1ncc2cc3ccccc3nc2c1C#N | cell-free assay | competition with immobilised ligand | 5 µM | 100% |
| CN(CCCC(F)(F)F)c1nccc(-c2cnn3ncccc23)n1 | binding |  | 1 µM | 82% |
| FC(F)(F)Oc1cccc(-c2cnc3ccc(-c4ccncc4)nn23)c1 | cell-free assay | competition with immobilised ligand | 5 µM | 51% |
| C[C@H](c1ccc(F)cc1)N(Cc1cccc(C(=O)O)c1)C(=O)c1cnc2ccccc2c1 | cell-free assay | competition with immobilised ligand | 1 µM | 63% |
| N[C@@H]1CCN(c2nccc(-c3cnn4ncccc34)n2)C1 | binding |  | 1 µM | 100% |
| O=C(NCCCN1CCOCC1)c1ccc(Nc2nccc(-c3cc4ccccc4s3)n2)cc1 | binding | competition with immobilised ligand | 1 µM | 94% |
| CS(=O)(=O)N1CCCC(NC(=O)[C@H](CCC2CCCCC2)NC(=O)c2ccc(CNC(=O)c3cnc4ccccn34)cc2)C1 (stereo partly drawn) | cell-free assay | competition with immobilised ligand | 0.1 µM | 80% |
| COc1cnc(Nc2cccc(S(N)(=O)=O)c2)nc1N1CCN(c2ccccc2)CC1 | binding | competition with immobilised ligand | 1 µM | 99% |
